FAK inh – FAK (human) kinase inhibition; Q05397; biochemical FAK kinase activity assay; inhibition, %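 (tested at 7 µM)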; 97,000 tested, 0.84% active; in the data active means inhibition above about 19%;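 further: 0% = DMSO and 100% = reference compound high control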
Rev-RRE block – disrupts HIV-1 Rev binding to RRE RNA; Rev peptide-RRE RNA binding, FRET; 97,000 tested, 0.79% active; AID 704; inhibition, % at 8 µM; P05866;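 active means inhibition above the screen-wide mean plus 3 SD, cut at about 35% in these data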;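 further: 0% = median DMSO wells and 100% = median Neomycin B control wells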
Target sequence (P05866 whole entry, looked up): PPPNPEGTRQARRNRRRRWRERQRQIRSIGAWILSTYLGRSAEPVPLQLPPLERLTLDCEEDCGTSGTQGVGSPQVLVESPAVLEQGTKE
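Test system: labelled RRE RNA duplex and labelled Rev peptide. Times: 5 min compound–RNA preincubation, then 15 min with peptide, 25 °C. Doses: single-dose 8 µM. Measured by: FRET, excitation 480 nm, emission 540 nm donor and 671 nm acceptor. Measure: % inhibition of FRET ratio versus controls.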
DAT uptake mod – human DAT dopamine uptake with cocaine, either direction. Q01959. LLC-PK1 hDAT cells, [14C]-dopamine uptake with cocaine IC80; actives deviate in either direction. B-score at 10 µM. 110,000 tested, 1.3% active;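 active means Z score or B-score, a plate-position-corrected score, falls beyond the plate's 99.7% confidence bounds, in either direction; inactive means both scores lie inside the 99.7% bounds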;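 further: scored against the spread of the other compound wells on the same plate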
PLK1 kinase inh – PLK1 (human) kinase inhibition | recombinant PLK1 kinase, TR-FRET peptide phosphorylation | P53350 | 97,000 tested, 0.53% active | inhibition, % at 10 µM;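 active means inhibition of 50% or more in the single-concentration screen; inactive means inhibition below 50%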;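 further: 0% = DMSO max control and 100% = H-89 dihydrochloride min control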
EphB4 antag – antagonists of human EphB4-ephrin-B2 interaction; P54760; EphB4 LBD / TNYL-RAW-Alexa532 peptide, fluorescence polarization; 97,000 tested, 0.15% active; inhibition, % at 7 µM;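 active means inhibition above the screen-wide mean inhibition plus 3 SD, cut at about 15% in these data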;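 further: 0% = DMSO wells and 100% = excess unlabeled TNYL-RAW peptide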
Plk1 PBD FP – blocks phosphopeptide binding to human Plk1 polo box domain; P53350; Plk1 PBD phosphopeptide binding, fluorescence polarization; inhibition, %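 (tested at about 20 µM)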; 97,000 tested, 0.13% active; in the data active means inhibition above about 34%, passing the limit was not always enough
* hit, by the source's call; · = not tested or not shown; [ ] = remark or other dose. Hits are enriched below; roughly 3.2% of the tested compounds scored in any of these assays.

SMILES	FAK inh	Rev-RRE block	DAT uptake mod	PLK1 kinase inh	EphB4 antag	Plk1 PBD FP
CCn1c(O)c(C=Nc2ccc(N3CCOCC3)cc2)c(=O)n(CC)c1=S	7	98*[fluorescence artefact?]	0.042	-4	16*	1
CN1C(=O)C(=Cc2ccc(N3CCCCC3)o2)C(=O)N(C)C1=S	8	121*[fluorescence artefact?]	-1.3	-23	-3	-168
OC(c1ccccc1)(c1ccccc1)C1CCNCC1	2	-4	-6.1*	-3	9	-11
CC(C)OCCCNC(=O)c1c(N)n(CC2CCCO2)c2nc3ccccc3nc12 (configuration not stated)	4	12	-0.16	-13	-1	-1
Cc1ccc(S(=O)(=O)N2CC3CC(C2)c2cccc(=O)n2C3)cc1 (configuration not stated)	1	6	0.2	-10	-1	-9
O=C(C1CCN(S(=O)(=O)N2CCOCC2)CC1)N1CCC2(CC1)OCCO2	7	1	0.23	3	1	-8
CCOCCCn1c(N)c(C(=O)Nc2sc3c(c2C(=O)OC)CCCC3)c2nc3ccccc3nc21	-1	49*	0.3	12	-5	-20
C[C@@H]1O[C@@H](O[C@H]2C[C@@H](O)[C@]3(CO)[C@H]4[C@H](O)C[C@]5(C)[C@@H](C6COC(=O)C6)CC[C@]5(O)[C@@H]4CC[C@]3(O)C2)[C@H](O)[C@H](O)[C@H]1O (some centres not stated)	·	·	-6.4*	·	·	·
COC(=O)C1=C(c2ccccc2)C[C@@H]2CC[C@H]1N2C(=O)NCCO	·	·	-1.7	·	·	·
O=C1NC(=O)N(c2ccc3c(c2)OCO3)C(=O)/C1=C/c1ccc(N2CCCCC2)o1	0	124*[fluorescence artefact?]	-1.6	-40	-3	-81
CC(C)OC(=O)c1c(N)n(CC2CCCO2)c2nc3ccccc3nc12 (configuration not stated)	0	-3	1.3	-15	-8	6
CC(C)N1C(=O)/C(=C/C=C/c2ccco2)C(=O)N(Cc2ccco2)C1=O	-1	53*	·	-16	-5	-50
CCCCCn1c(N)c(C(=O)NCCN2CCOCC2)c2nc3ccccc3nc21	2	17	0.96	-16	-4	-9
Cc1ccnc(-n2c(C)cc(C=C3C(=O)N(C)C(=S)N(C)C3=O)c2C)c1	-4	52*	1.3	-8	-5	12
CCN1C[C@]2(CO)CC[C@H](OC)[C@@]34C5C[C@H]6[C@H](OC)C5[C@](O)(C[C@H]6OC)[C@@H](C(OC)C23)[C@@H]14 (some centres not stated)	·	·	-0.11	·	·	·
Nc1c(C(=O)OC2CCCCC2)c2nc3ccccc3nc2n1CC1CCCO1 (configuration not stated)	3	14	3.4*	-11	-3	-11
COCCCn1c(N)c(C(=O)NCCC(C)C)c2nc3ccccc3nc21	16	6	3*	-10	-1	-23
C/C=C1\CN2[C@H]3C[C@@]45c6ccccc6N(C)[C@H]4[C@@H]2CC1C3[C@H]5O (some centres not stated)	·	·	0.069	·	·	·
CCn1c(O)c(C(=O)CC2NCCc3ccccc32)c(=O)n(CC)c1=S (configuration not stated)	-1	48*	·	-10	-2	-1
CCCC1(CCC)C(=O)NC(=NCc2ccccc2)NC1=O	-5	7	-7.4*	2	-4	-8
Cc1nc2cc(C(F)(F)F)ccc2n1C1CCN(Cc2nnnn2CCc2ccccc2)CC1	0	7	3.5*	-8	8	1
Cc1ccc(/C=C2/C(=O)NC(=O)N(CCc3ccc(F)cc3)C2=O)o1	-3	-3	-0.52	-8	-4	-3
COc1ccc(Cn2c(N)c(C(=O)NCc3ccco3)c3nc4ccccc4nc32)cc1	3	30	·	55*	8	-19
CCn1c(O)c(C=Nc2ccc(N3CCOCC3)c(Br)c2)c(=O)n(CC)c1=S	3	27	·	-6	0	-35
CCCNC(=O)c1c(N)n(CC2CCCO2)c2nc3ccccc3nc12 (configuration not stated)	15	13	-8.9*	-4	5	8
O=[N+]([O-])c1ccc2nc(N3CCNCC3)ccc2c1	·	·	-0.42	·	·	·
COc1cc([C@@H]2c3cc4c(cc3[C@@H](OC)[C@H]3COC(=O)[C@H]23)OCO4)cc(OC)c1O	·	·	-0.39	·	·	·
